Experimental findings from ChEMBL document CHEMBL1152903, “Synthesis and activity of N-oxalylglycine and its derivatives as Jumonji C-domain-containing histone lysine demethylase inhibitors” (Bioorg Med Chem Lett, 2009) are described below.

Experiment [1] deals with T1, Lysine-specific demethylase 4C (Homo sapiens) (UniProt Q9H3R0).
T1 sequence (whole entry): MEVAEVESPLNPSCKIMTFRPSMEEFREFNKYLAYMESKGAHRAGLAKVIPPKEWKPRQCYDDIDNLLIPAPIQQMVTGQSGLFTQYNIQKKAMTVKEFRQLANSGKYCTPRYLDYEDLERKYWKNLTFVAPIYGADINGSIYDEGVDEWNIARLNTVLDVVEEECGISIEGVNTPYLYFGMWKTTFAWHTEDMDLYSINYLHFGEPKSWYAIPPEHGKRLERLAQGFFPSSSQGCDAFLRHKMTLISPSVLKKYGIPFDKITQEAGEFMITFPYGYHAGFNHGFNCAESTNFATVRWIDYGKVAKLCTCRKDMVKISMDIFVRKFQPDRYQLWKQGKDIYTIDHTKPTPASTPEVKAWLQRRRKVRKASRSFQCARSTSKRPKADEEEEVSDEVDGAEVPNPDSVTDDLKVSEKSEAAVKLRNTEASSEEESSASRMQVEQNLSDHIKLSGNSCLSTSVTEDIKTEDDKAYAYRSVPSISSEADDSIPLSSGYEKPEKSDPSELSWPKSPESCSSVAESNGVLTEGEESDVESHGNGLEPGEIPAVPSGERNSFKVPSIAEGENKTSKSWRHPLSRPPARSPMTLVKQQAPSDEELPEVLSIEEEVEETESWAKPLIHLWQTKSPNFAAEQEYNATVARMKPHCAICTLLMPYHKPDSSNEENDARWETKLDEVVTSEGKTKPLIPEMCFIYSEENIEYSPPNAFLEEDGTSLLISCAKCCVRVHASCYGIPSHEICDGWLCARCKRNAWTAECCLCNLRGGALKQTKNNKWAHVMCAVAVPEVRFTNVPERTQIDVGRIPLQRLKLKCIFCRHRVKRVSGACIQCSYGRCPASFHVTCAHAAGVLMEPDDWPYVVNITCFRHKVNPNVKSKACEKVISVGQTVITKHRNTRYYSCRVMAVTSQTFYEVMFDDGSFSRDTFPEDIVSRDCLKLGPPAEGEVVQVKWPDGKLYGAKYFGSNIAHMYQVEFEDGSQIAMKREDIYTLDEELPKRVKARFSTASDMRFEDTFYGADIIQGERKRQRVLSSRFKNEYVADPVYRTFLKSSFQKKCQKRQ
The experiment in a line: Inhibition of JMJD2C-mediated H3K9 demethylation activity at 3 mM. The method in brief:
(§1)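 GST fusions of JMJD2A (aa 2–350) or JMJD2C (aa 2–352), made in E. coli and purified on glutathione-agarose. Each was incubated with histones in 50 mM Hepes pH 7.4, 50 mM NaCl, 50 mM KCl, 2 mM ascorbate, 0.2 mM (NH₄)₂Fe(SO₄)₂ and α-ketoglutarate, with inhibitor in DMSO or DMSO alone, 1 h at 37 °C. Read-out was anti-H3K9me₃ Western blot with ECL; H4K20me₁ served as a control.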

For experiment [2], the target named is T2, Lysine-specific demethylase 4D (Homo sapiens) (UniProt Q6B0I6).
T2 sequence (whole entry): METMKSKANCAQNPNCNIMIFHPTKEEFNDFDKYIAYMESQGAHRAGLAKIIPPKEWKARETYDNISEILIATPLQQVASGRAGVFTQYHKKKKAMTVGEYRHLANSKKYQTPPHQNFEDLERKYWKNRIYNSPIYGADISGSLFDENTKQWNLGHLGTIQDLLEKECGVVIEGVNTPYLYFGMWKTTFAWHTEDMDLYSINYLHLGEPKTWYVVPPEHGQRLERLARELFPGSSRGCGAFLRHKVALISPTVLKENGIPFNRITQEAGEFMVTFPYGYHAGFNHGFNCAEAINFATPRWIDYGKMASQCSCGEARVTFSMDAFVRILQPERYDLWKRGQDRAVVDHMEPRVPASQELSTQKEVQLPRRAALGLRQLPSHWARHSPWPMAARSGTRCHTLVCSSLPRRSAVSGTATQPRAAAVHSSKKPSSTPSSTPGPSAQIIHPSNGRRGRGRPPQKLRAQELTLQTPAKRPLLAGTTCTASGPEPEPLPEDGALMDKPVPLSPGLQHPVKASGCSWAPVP
The experiment in a line: Inhibition of JMJD2D-mediated H3K9 demethylation activity at 3 mM. Put shortly:
(§2)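 Full-length GST-JMJD2D, expressed in E. coli and purified on glutathione-agarose, was incubated with histones, α-ketoglutarate, 2 mM ascorbate and 0.2 mM (NH₄)₂Fe(SO₄)₂ in 50 mM Hepes pH 7.4 with 50 mM NaCl and 50 mM KCl. Inhibitor in DMSO, or DMSO alone, was present for 2 h at 37 °C. H3K9me₃ was detected by Western blot with ECL, with H4K20me₁ as a control.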

In experiment [3] the target is T3, Lysine-specific demethylase 4A (Homo sapiens) (UniProt O75164).
T3 sequence (whole entry): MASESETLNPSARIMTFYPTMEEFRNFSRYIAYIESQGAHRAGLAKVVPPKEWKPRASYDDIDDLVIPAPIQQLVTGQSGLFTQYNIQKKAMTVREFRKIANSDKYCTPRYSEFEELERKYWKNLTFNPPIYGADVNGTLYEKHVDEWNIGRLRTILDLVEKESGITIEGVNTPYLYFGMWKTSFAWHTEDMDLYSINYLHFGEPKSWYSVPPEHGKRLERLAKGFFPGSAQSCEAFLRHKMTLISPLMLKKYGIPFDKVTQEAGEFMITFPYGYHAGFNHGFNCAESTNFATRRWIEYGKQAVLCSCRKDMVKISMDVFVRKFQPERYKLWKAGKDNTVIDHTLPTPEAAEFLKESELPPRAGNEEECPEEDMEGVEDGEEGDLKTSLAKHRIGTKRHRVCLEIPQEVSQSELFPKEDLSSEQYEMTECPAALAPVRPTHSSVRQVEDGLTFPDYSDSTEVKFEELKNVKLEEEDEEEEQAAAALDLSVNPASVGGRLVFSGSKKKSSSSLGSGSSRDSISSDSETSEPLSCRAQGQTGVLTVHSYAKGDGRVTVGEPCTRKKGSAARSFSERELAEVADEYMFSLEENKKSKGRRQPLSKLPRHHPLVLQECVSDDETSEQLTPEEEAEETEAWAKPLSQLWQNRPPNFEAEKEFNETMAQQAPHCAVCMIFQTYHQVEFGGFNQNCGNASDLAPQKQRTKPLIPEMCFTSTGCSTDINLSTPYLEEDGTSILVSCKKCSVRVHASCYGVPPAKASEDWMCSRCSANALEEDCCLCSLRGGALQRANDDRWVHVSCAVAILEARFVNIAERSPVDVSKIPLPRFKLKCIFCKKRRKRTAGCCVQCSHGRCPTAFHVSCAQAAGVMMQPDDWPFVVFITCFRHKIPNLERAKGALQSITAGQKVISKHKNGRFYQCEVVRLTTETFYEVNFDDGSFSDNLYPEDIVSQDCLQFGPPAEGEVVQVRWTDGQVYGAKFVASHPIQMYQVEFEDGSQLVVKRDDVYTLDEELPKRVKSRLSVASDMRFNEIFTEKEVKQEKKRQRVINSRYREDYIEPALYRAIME
The experiment in a line: Inhibition of JMJD2A-mediated H3K9 demethylation activity at 3 mM. Put shortly: as §1

Experiment [4] has as its target T1, Lysine-specific demethylase 4C (Homo sapiens). The experiment in a line: Inhibition of JMJD2C-mediated H3K9 demethylation activity at 1 mM. The method in brief:
as §1

The target of experiment [5] is T3, Lysine-specific demethylase 4A (Homo sapiens). Nature of the experiment: Inhibition of JMJD2A-mediated H3K9 demethylation activity at 1 mM. The method in brief:
as §1

The target in experiment [6] is T2, Lysine-specific demethylase 4D (Homo sapiens). The experiment in a line: Inhibition of JMJD2D-mediated H3K9 demethylation activity at 1 mM. The method in brief:
as §2

Experiment [7] has as its target T1, Lysine-specific demethylase 4C (Homo sapiens). The experiment in a line: Inhibition of JMJD2C-mediated H3K36 demethylation in human 293T cells at […]. The class given is cell-based. Put shortly: (§3)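 293T cells were transfected with or without Flag-JMJD2C by calcium phosphate coprecipitation; the precipitate was washed off with PBS after 12 h. Cells were grown 12 h in DMEM + 10% FCS under 10% CO₂, then for 24 h in fresh medium containing inhibitor in DMSO or 1% DMSO. Lysates were boiled in Laemmli buffer and histone methylation was assessed by Western blotting.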

Experiment [8] has the same target. Nature of the experiment: Inhibition of JMJD2C-mediated H3K9 demethylation in human 293T cells at […]. It counts as cell-based. The method in brief:
as §3

Experiment [9] addresses Lysine-specific demethylase 4C (Homo sapiens) (UniProt Q9H3R0). Nature of the experiment: Inhibition of JMJD2-mediated H3K9 demethylation in human 293T cells at 2.5 mM.
In experiment [10] the target is T1, Lysine-specific demethylase 4C (Homo sapiens). Nature of the experiment: Inhibition of JMJD2C-mediated H3K9 demethylation in human 293T cells at 2.5 mM. It counts as cell-based. Put shortly: as §3
The target is the same in experiment [11]. Nature of the experiment: Inhibition of JMJD2C-mediated H3K36 demethylation in human 293T cells at 2.5 mM. The class given is cell-based. Put shortly: as §3
Experiment [12] addresses Lysine-specific demethylase 4C (Homo sapiens) (UniProt Q9H3R0). The experiment in a line: Inhibition of JMJD2-mediated H3K36 demethylation in human 293T cells at 2.5 mM.

Molecules are shown by their SMILES. Calls of active or inactive are those of the source. The rule behind the calls is not given here.

As for `CN(C)c1ccc(CN(CC(=O)O)C(=O)C(=O)O)cc1`, the Histone_modification result in experiment [1], in experiment [2], in [3] and in experiment [6] was “Active” throughout. Also, the Histone_modification result in [4] and in [5] was “inactive” throughout.
As to `COC(=O)CCC(=O)OC`, the Histone_modification entry in experiment [7] and in [8] was “inactive” in each case.
Regarding `COC(=O)CNC(=O)C(=O)OC`, the Histone_modification result in [9], in experiment [10], in experiment [11] and in experiment [12] was “Active” in each case.
With `COC(=O)CN(Cc1ccc(N(C)C)cc1)C(=O)C(=O)OC`, in experiment [9], the Histone_modification entry is “Active”. Moreover, the Histone_modification result in [10] and in experiment [11] was “inactive” each time.
Take `CN(C)c1ccc(CCCN(CC(=O)O)C(=O)C(=O)O)cc1`: the Histone_modification result in experiment [1] and in [3] was “Active-partial” throughout. In addition, the Histone_modification result in experiment [4] and in experiment [5] was “inactive” each time. For the same compound, the Histone_modification entry in [6] is “Active”.
As for `O=C(O)CNC(=O)C(=O)O`, the Histone_modification entry in experiment [1], in [2], in experiment [3], in experiment [4], in experiment [5] and in experiment [6] was “Active” each time.
For `CN(C)c1ccc(CCN(CC(=O)O)C(=O)C(=O)O)cc1`, the Histone_modification result in [1], in experiment [2], in [3] and in [6] was “Active” each time. Moreover, the Histone_modification entry in experiment [4] and in [5] was “inactive” in each case.
In the case of `CN(C)c1cccc(CN(CC(=O)O)C(=O)C(=O)O)c1`, the Histone_modification entry in experiment [1], in experiment [2] and in experiment [3] was “Active” throughout. Also, the Histone_modification result in experiment [4] and in experiment [5] was “inactive” throughout.
